The text below walks through data of ChEMBL document CHEMBL4229515, “A novel synthesis of 2-arylbenzimidazoles in molecular sieves-MeOH system and their antitubercular activity” (Bioorg Med Chem, 2018).

Common to all, as to format: organism-based
What all share (conditions): in vivo, 168 h

Data set [1] relates to Mus musculus. The data set can be described thus: Acute toxicity in Swiss albino mouse assessed as depression at 1000 mg/kg, po measured over 7 days. A digest of the protocol:
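Single acute oral dose of 5, 50, 300 or 1000 mg/kg body weight, with an untreated control group; n=6 mice per group. Animals observed for 7 days for morbidity, mortality, behaviour and body weight. At the end, blood and serum were analysed, and organs were examined grossly with absolute and relative weights. Data are mean±SE; P<0.05 was taken as significant versus control and the lower-dose groups.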

For data set [2], the system named is Mus musculus. Description: Acute toxicity in Swiss albino mouse assessed as effect on serum protein levels at 50 mg/kg, po after 7 days (reference value: 0.10 +/- 0.004 mg/mL).
The test system of data set [3] is Mus musculus. Description: Acute toxicity in Swiss albino mouse assessed as effect on RBC count at 300 mg/kg, po after 7 days (reference value: 7.61 +/- 0.54 10^6/mm3).
The subject of data set [4] is Mus musculus. The data set can be described thus: Acute toxicity in Swiss albino mouse assessed as effect on haemoglobin levels at 1000 mg/kg, po after 7 days (reference value: 12.29 +/- 0.53 g/dL).
Data set [5] concerns Mus musculus. Description: Acute toxicity in Swiss albino mouse assessed as effect on SGOT levels at 1000 mg/kg, po after 7 days (reference value: 15.11 +/- 1.25 U/L).

As for `COc1ccc2c(c1)nc(-c1ccccc1OC)n2Cc1ccccc1OC`, the Activity entry in the data set with Mus musculus [1] was “Non-Toxic”; in the data set on Mus musculus [2], 0.09 mg/mL; in the data set with Mus musculus [3], 6.87 10^6/mm3; in the data set with Mus musculus [4] it was 9.68 g/dL; in the data set on Mus musculus [5], 11.83 U/L.
